Screening data from PubChem BioAssay.
HUVEC inhibit: blocks proliferation of human endothelial cells; HUVEC proliferation, CellTiter-Glo luminescence, 72 h; active compounds read low; viability, % at 10 µM (by protocol); hit rate 1.1% among 86,000; AID 648;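 active means viability at or below 30%; inactive means viability above 30%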;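 further: 100% = median luminescence of DMSO-only cell control wells on each plate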
HCT116 bCat-KO: beta-catenin-lacking colon tumor cell growth suppression. HCT116 beta-catenin knockout viability, CellTiter-Glo, 60 h; active compounds read low. viability, % at 10 µM. hit rate 1.5% among 140,000. AID 818;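 active means viability at or under a set limit, the compound median less 4 SD, cut at about 6% in these data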;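 further: 0% = Hyamine 1622 control at 20 µM and 100% = untreated cell control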
Phagocyt inh: blocks phagocytosis by macrophages; J774A.1 macrophage IgG-bead phagocytosis, imaging; inhibition, % at 5 µM; hit rate 0.07% among 110,000;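 active means inhibition above the mean of the plate negative controls plus 5 SD, cut at about 13% in these data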;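 further: phagocytic index as fraction of beads internalized from green versus red external bead signal; plate controls were DMSO negative control for no effect and cytochalasin-D positive control for full effect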
HCT116 PTEN-null: suppresses growth of cells with PTEN deletion | HCT116 PTEN-null viability, CellTiter-Glo, 60 h; active compounds read low | hit rate 1.2% among 140,000 | viability, % at 10 µM;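 active means viability at or below a set limit, 4 SD under the median of all tested compounds, cut at about 3.7% in these data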;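 further: PTEN knockout HCT116 line with beta catenin targeted HCT116 as companion control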
H69AR inhibit: growth inhibitors of human H69AR lung tumor cells | H69AR lung tumor viability, ATP luminescence, 72 h; active compounds read low | viability, % at 10 µM | hit rate 6% among 85,000 | AID 598;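 active means viability at or below 40%; inactive means viability above 40%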;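 further: multidrug resistant small cell line overexpressing MRP-1 efflux transporter; 100% = mean luminescence of untreated control wells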
Lung fibro prol: blocks proliferation of human lung fibroblasts. LL 47 human lung fibroblast viability, ATP luminescence; active compounds read low. viability, % at 10 µM. hit rate 1.1% among 85,000. AID 719;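 active means viability at or below 50% in the single dose screen; inactive means viability above 50%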;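 further: compound exposure lasted 72 h before the ATP readout; 100% = median luminescence of untreated cell-only wells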
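Material: Human LL 47 lung fibroblast cells | Input: 1,150 cells/well | Buffer or medium: IMEM plus 15% FBS | Compound dosing: 0.1% DMSO in all compound wells | Times: Overnight cell rest, 72 h compound treatment at 37 °C | Signal: CellTiter-Glo luminescence measuring cellular ATP | Measure: % viability versus median cells-only luminescence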
An asterisk follows results filed as active; / = no result shown. Shown is part of a subset that was picked to be rich in hits.

SMILES | HUVEC inhibit | HCT116 bCat-KO | Phagocyt inh | HCT116 PTEN-null | H69AR inhibit | Lung fibro prol
COc1cc([N+](=O)[O-])ccc1N/C=C/C(=O)c1cccs1 | 29* | 75 | 1 | 73 | 42 | 79
Cc1ccc(S(=O)(=O)c2cc3c(=O)n4ccccc4nc3n(CC3CCCO3)c2=N)cc1C (centres undefined) | 95 | 76 | -5 | 73 | 72 | 77
CCOC(=O)c1c(C)[nH]c(C(=O)OC/C(O)=C(\C#N)c2nc3ccccc3[nH]2)c1C | 9.2* | 87 | 0 | 79 | 57 | 112
CC(=O)N1CCN(C(=O)COc2ccc(Br)cc2)CC1 | 100 | 113 | / | 107 | 107 | 99
O=C(Nc1ccc(F)cc1)Nc1ccc(N2CCCC2)c(S(=O)(=O)Nc2ccccc2Cl)c1 | / | 2.8* | -11 | 1.9* | / | /
Clc1ccc(-c2nnc3sc(-c4ccc(Br)o4)nn23)c(Cl)c1 | / | 98 | -2 | 95 | / | /
O=C(CCC1CCCCC1)N1CCN(Cc2ccc3c(c2)OCO3)CC1 | 87 | 92 | 0 | 84 | 83 | 86
CCOC(=O)C1CCN(C(=O)Nc2ccc3nc(-c4ccco4)c(-c4ccco4)nc3c2)CC1 | 75 | 76 | 0 | 77 | 38* | 93
CN(c1ccc(C(=O)Nc2ccccc2C(=O)N2CCCC2)cc1)S(C)(=O)=O | 106 | 91 | 2 | 82 | 87 | 102
Cc1ccc(-c2noc(CCC(=O)NCCCN3CCN(c4cccc(Cl)c4)CC3)n2)cc1 | 23* | 7 | -1 | 5 | 37* | 57
O=S(=O)(c1ccc(NC(=S)NCCC(c2ccccc2)c2ccccc2)cc1)N1CCOCC1 | / | 23 | / | 25 | / | /
O=c1c2c([nH]c3ccc(Br)cc13)CCCC2 | 102 | / | -1 | / | 68 | 94
COC(C#CCCN(C)C)(c1ccccc1)c1ccccc1 | / | 86 | / | 92 | / | /
CN(C)c1ncc(S(=O)(=O)c2ccc(Cl)cc2)c(-c2ccccc2)n1 | / | 69 | 3 | 88 | / | /
Cc1cc(C(=O)CN2C(=O)NC(C)(c3cccc(Br)c3)C2=O)c(C)n1Cc1ccco1 (centres undefined) | 79 | 1.8* | 0 | 3.4* | 87 | 87
CCOc1cccc(C(=O)Nc2cccc(-c3nnc(-c4ccccc4)o3)c2)c1 | 47 | 57 | 0 | 34 | 15* | 87
O=C(CCN1CCC(c2ccccc2)C1)c1cccs1 (centres undefined) | / | 16 | 0 | 2.8* | / | /
COc1cc(/C=N/N=C(/N)c2nonc2N)cc(Br)c1OCc1ccccc1C | 51 | 21 | 0 | 22 | 61 | 52
COc1ccc(-c2nnc(SCC(=O)c3[nH]c(C)c(C(C)=O)c3C)o2)cc1 | 53 | 7 | -2 | 12 | 5.3* | 60
COc1ccc(C(=O)c2ccc(Cl)cc2)c2ccccc12 | 65 | 72 | -1 | 73 | 17* | 94
CC1(C)CC(=O)/C(=C\c2cccc([N+](=O)[O-])c2)C(C)(C)N1 | / | 18 | -6 | 9 | / | /
O=S(=O)(NCc1ccco1)N1CCOCC1 | 98 | 85 | -2 | 93 | 87 | 99
COC(=O)c1sccc1NC(=O)C1C2C=CC(O2)C1C(=O)O (centres undefined) | 87 | 95 | 2 | 95 | 92 | 93
CCOc1ccc(C(=O)Nc2cc(C)c3c(=O)oc4ccccc4c3n2)cc1 | 26* | 83 | 0 | 91 | 19* | 69
Cc1[nH]c2ccccc2c1/C=C/c1nc2ccccc2c(=O)n1-c1ccc([N+](=O)[O-])cc1 | / | 56 | / | 34 | / | /
SMILES | HUVEC inhibit | HCT116 bCat-KO | Phagocyt inh | HCT116 PTEN-null | H69AR inhibit | Lung fibro prol
O=C(CN1CCOCC1)Nc1ccc(Oc2ccc(NC(=O)CN3CCOCC3)cc2)cc1 | 104 | 98 | 1 | 109 | 101 | 109
COc1ccc(-c2nc(-c3ccc(NC(=O)c4ccc(Br)o4)cc3)no2)cc1OC | 35 | 95 | -2 | 95 | 3.5* | 63
FC(F)(F)c1nc2ccccc2n2c(-c3ccc(Cl)cc3Cl)nnc12 | / | 89 | / | 88 | / | /
Cc1cc(NC(=O)c2c(F)cccc2F)n(-c2nc3ccccc3[nH]2)n1 | 72 | 18 | / | 14 | 36* | 85
C#CC[N+](C)(C)CCCCCCCCCCCC | / | 1.4* | 4 | 1.7* | / | /
CCC(=O)NC(c1cccs1)c1cc([N+](=O)[O-])c2cccnc2c1O (centres undefined) | / | 3.0* | -6 | 5 | / | /
CC1CCCN(Cc2c(O)ccc3c(=O)c(-c4nc5ccccc5s4)c(N)oc23)C1 (centres undefined) | / | 1.0* | / | 0.9* | / | /
CCOC(=O)c1c(NC(C)=O)sc2c1CCCNC2=O | 92 | 101 | -1 | 89 | 64 | 91
CCn1c(=O)c2c3c(sc2n2c(SCc4ccc(F)cc4)nnc12)CCCC3 | 66 | / | / | / | 16* | 81
COc1ccc(-c2c(C)nn3c(N4CCN(Cc5ccccc5)CC4)cc(C)nc23)cc1OC | 66 | 11 | 1 | 7 | 17* | 82
COc1ccccc1-c1cc(-c2cc(Cl)ccc2O)n[nH]1 | 92 | 37 | 1 | 55 | 82 | 91
O=C1C2C3C=CC(C3)C2C(=O)N1CNc1ccc(O)cc1 (centres undefined) | 99 | 91 | 0 | 98 | 29* | 102
CCc1cc2c(NCC3CCCO3)nc(C)nc2s1 (centres undefined) | 99 | 100 | / | 95 | 74 | 98
CCOC(=O)c1c(N)sc(-c2ccccc2)c1C | 71 | 85 | / | 101 | 105 | 100
CC1(C)CC(=O)c2sc(NC(=O)CCS(=O)(=O)c3ccccc3)nc2C1 | 78 | 3.6* | 3 | 3.7* | 1.1* | 50
COC(=O)c1cccc(NS(=O)(=O)c2cccs2)c1C | 92 | 84 | -1 | 85 | 105 | 92
COc1ccc(OCCNC(=O)c2ccccc2OCC(=O)N2CCCCC2)cc1 | 86 | 79 | / | 75 | 31* | 92
COc1cccc(NC2=Nc3cccc4cccc2c34)c1 | / | 87 | -2 | 72 | / | /
Cn1c(=N)n(CC(O)c2cccc3ccccc23)c2ccccc21 (centres undefined) | 88 | 29 | 0 | 32 | 26* | 84
O=C(COC(=O)[C@H](Cc1c[nH]c2ccccc12)NC(=O)c1cccs1)NCc1ccccc1 | / | 81 | -11 | 77 | / | /
COc1cccc(C(=O)Nc2cccc(-c3nnc(-c4ccccc4)o3)c2)c1 | 55 | / | / | / | 17* | /
CC(C)c1ccc(/C=N/Nc2cc(N3CCOCC3)nc(N3CCOCC3)n2)cc1 | / | 37 | -8 | 47 | / | /
COC(=O)c1sc(N2C(=O)C(=O)/C(=C(/O)c3ccccc3)C2c2ccco2)nc1C (centres undefined) | / | 96 | -3 | 93 | / | /
Cc1cccc(-n2c(N)c(C(=O)NCCN3CCOCC3)c3nc4ccccc4nc32)c1 | 81 | 82 | 0 | 78 | 32* | 100
